Bioassay records: PubChem BioAssay, several laboratories
CendR NRP1 mod: alters CendR peptide binding to human NRP-1 | inhibition, % at 25 µM | AID 602438 | actives 0.85% (n = 360,000) | O14786 | FAM-RPARPAR peptide binding to NRP-1, fluorescence polarization;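 active means inhibition or corrected inhibition above about 18%, plus a signal ratio from 0.5 to 1.5, limit read from the data, passing the limit was not always enough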
Target sequence (O14786 whole entry, looked up): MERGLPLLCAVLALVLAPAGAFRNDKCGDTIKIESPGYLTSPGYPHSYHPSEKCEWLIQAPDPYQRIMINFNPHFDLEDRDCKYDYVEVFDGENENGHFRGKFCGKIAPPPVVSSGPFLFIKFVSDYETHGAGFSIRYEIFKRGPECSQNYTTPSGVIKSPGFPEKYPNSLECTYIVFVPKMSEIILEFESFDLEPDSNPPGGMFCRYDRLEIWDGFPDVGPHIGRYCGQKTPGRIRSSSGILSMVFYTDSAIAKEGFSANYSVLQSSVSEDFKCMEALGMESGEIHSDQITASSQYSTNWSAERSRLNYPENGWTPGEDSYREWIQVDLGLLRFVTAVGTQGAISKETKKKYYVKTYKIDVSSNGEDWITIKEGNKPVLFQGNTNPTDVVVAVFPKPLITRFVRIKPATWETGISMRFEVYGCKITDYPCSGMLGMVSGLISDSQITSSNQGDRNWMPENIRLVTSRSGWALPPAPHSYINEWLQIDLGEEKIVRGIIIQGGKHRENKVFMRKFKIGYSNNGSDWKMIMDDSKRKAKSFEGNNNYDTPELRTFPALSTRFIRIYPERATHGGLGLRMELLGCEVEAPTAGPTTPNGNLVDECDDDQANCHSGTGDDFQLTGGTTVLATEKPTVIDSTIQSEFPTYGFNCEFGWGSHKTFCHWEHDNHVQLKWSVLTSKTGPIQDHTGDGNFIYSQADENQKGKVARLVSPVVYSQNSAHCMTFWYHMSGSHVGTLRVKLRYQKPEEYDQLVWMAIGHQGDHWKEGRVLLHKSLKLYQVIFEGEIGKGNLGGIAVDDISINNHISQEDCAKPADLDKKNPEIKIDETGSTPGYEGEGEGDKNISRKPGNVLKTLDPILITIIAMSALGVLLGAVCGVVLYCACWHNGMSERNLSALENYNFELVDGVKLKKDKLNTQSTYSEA
CRFR2-BP ag: agonists of human CRF-binding protein/CRF-R2 receptor complex; activation, % at 13.2 µM; HEK293 CRF-R2/CRF-BP, calcium dye fluorescence (FLIPR); percent of saturating CRF peptide response; actives 0.46% (n = 350,000);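 active means activation of at least 50%, plus an integration ratio under a set limit after plate pattern correction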
CRFR2-BP antag: antagonists of CRF-binding protein/CRF-R2 receptor complex; HEK293 CRF-R2/CRF-BP, CRF-induced calcium fluorescence; inhibition, % at 11.8 µM; actives 0.59% (n = 350,000);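 active means inhibition of the ligand-induced calcium signal above about 50% at the single tested concentration, limit read from the data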
Tn6 DDE FP: disrupts Tn6 cyclic peptide binding to fibrin D-Dimer-E complex; P02675; Fibrin DD(E) TRITC-Tn6 fluorescence polarization displacement; inhibition, % at 8.3 µM; actives 0.21% (n = 370,000);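 active means inhibition above a per-campaign cutoff: mean of compounds within control limits plus 3 SD, cut at about 15% in these data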
Tn7 DDE FP: disrupts Tn7 cyclic peptide binding to fibrin D-Dimer-E complex. actives 0.13% (n = 370,000). P02675. inhibition, % at 8.3 µM. FP displacement of FITC-Tn7 peptide from fibrin DD(E); 0% = median of compound wells per plate;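 active means inhibition above the mean of compounds falling within the control limits plus 3 SD of them, cut at about 14% in these data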
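system = human fibrin DD(E) protein | quantity = DD(E) 2 µM final | medium = Tris/NaCl/CaCl2 buffer, pH 7.8 | also added = labelled Tn7 tracer, 0.1 µM | compound dosing = single point at 8.3 µM | timing = compound with protein 10 min, then 3 h after probe, room temperature | signal = FP measurement | benchmarks = Aha-Tn7 high control | repeats = one replicate per compound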
KLK7 zymogen act: activates the human kallikrein-7 zymogen; activation, % at 7 µM; P49862; actives 0.9% (n = 370,000); AID 652039; purified proKLK7, EDANS-DABCYL substrate fluorescence; 100% is mature enzyme control, 0% vehicle;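 active means activation above the mean of all tested compounds plus 3 SD, computed per campaign excluding outliers beyond control limits, cut at about 13% in these data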
proKLK7 act conf: proKLK7 activation, confirmation | actives 68% (n = 3,200) | shares compounds with KLK7 zymogen act | purified proKLK7, EDANS-DABCYL substrate fluorescence; scaled: vehicle 0, mature enzyme 100 | activation, % at 7 µM;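 active means activation, as change over the incubation, above the mean of all tested compounds plus 3 SD, cut at about 13% in these data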
EDANS interfere: optically interferes with EDANS-DABCYL signal, flagging KLK7 hits; shares compounds with KLK7 zymogen act; EDANS-DABCYL substrate fluorescence interference, no enzyme, 4 h; solvent 0%, active enzyme control 100%; activation, % at 7 µM; AID 686952; actives 80% (n = 3,200);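 active means activation above the all-compound mean plus 3 SD, ignoring values outside control-based bounds, cut at about 4.8% in these data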;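 further: value is the 4 h activation minus the activation read at time zero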
K7 EDANS ctr: optically interferes with EDANS-DABCYL fluorescence, kallikrein-7 activator counter-screen; EDANS-DABCYL peptide fluorescence interference, no enzyme; shares compounds with KLK7 zymogen act; EC50, µM; actives 20% (n = 250);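 active means compounds that raise the fluorescence signal in this interference counterscreen, with EC50 at or below 10 µM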;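 further: intact quenched peptide substrate alone read at 355 nm excitation and 520 nm emission; signal is fluorescence gain from T0 to T4 after four hours at room temperature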
Numbers stand for hits; i = inactive; nt = not tested or not shown; ! = a repeat was not active. Compounds with a hit are over-represented: about 2.9% of the library has one in this group of screens.

SMILES | CendR NRP1 mod | CRFR2-BP ag | CRFR2-BP antag | Tn6 DDE FP | Tn7 DDE FP | KLK7 zymogen act | proKLK7 act conf | EDANS interfere | others
O=C(COC(=O)c1cc(Cl)ccc1O)Nc1ccc2c(c1)OCCO2 | i | i | i | i | i | 18.9 | 19.0 | 16.3
COc1ccc(-c2cc(C(=O)O)sc2C)cc1 | i | i | i | i | i | i | nt | nt
CCCCNS(=O)(=O)/C=C/c1ccc(F)cc1CNC(=O)OC(C)(C)C | nt | nt | nt | i | i | i | nt | nt
O=C1N/C(=C/c2ccc(N3CCOCC3)o2)C(=O)N1c1ccccc1 | i | i | 56 | i | i | 20 | i | 10
CCCCC[C@@H]1C=C(C(=O)O)[C@H](c2ccc(Cl)c(Cl)c2)N1S(=O)(=O)c1ccc(C)cc1 | i | i | i | i | i | i | nt | nt
Cc1cccn2c(=O)c3cc(C(=O)NCCN4CCOCC4)c(=N)n(CCCN4CCOCC4)c3nc12 | i | i | i | i | i | 25.5 | i | 8.1
O=c1c(-c2ccc(Cl)cc2)coc2c(CN3CCCCC3)c(O)ccc12 | i | i | i | i | i | 13.7 | 21.5 | 27.1
COc1ccc(CCC[C@H](CCC(=O)N(c2ccccc2)c2ccccc2)CCc2ccccc2)cc1 | nt | nt | nt | i | i | i | nt | nt
COc1ccc(-n2c(O)c(/C=N/Nc3nc(C)cc(C)n3)c3ccccc3c2=O)cc1OC | i | i | i | i | i | i | nt | nt
C[C@@]12C(=O)N(CC3CCCO3)CC(=O)N1[C@@H]1c3ccccc3OC[C@@H]1[C@@H]2c1ccccc1 (stereo partly drawn) | i | i | i | i | i | i | nt | nt
COc1ccccc1NC(=O)c1ccccc1NS(=O)(=O)c1cccs1 | i | i | i | i | i | i | nt | nt
CNC(=S)NNC(=O)c1cccn(Cc2cccc(Cl)c2)c1=O | i | i | i | i | i | 15 | 30 | 34
CCCCN(C(=O)NC(=O)Nc1ccc(C)cn1)S(C)(=O)=O | i | i | i | i | i | 19 | i | i
C=CCNC(=O)CN1c2cccc3cccc(c23)S1(=O)=O | i | i | i | i | i | 13.1 | i | 7.1
Nc1ncc(-c2ccc(F)cc2)nc1N1CCN(CCO)CC1 | i | nt | nt | i | i | 24.0 | i | 11.4
Cc1c(O)cnc2nn(-c3ccccc3)c(=N)n12 | i | nt | nt | i | i | 40 | 17 | 17
C=CC[C@@]1(c2ccc(Br)cc2OC)Oc2ccccc2-c2nccnc21 | nt | nt | nt | i | i | i | nt | nt
COCCCn1c(=N)c(C(=O)NCC2CCCO2)cc2c(=O)n3cccc(C)c3nc21 (stereo not drawn) | i | i | i | i | i | 121 | 61 | 71
O=C(CSc1nc2ccccc2[nH]1)NN=Cc1ccccc1C(=O)O | nt | nt | nt | i | i | i | nt | nt
CCc1ccc(/C=C2\Oc3c(ccc(O)c3CN3CCN(C)CC3)C2=O)cc1 | i | i | i | i | i | 58 | 17 | 37
COc1ccc2oc(=O)c(C(=O)N3CCN(C(=O)c4ccco4)CC3)cc2c1 | i | i | i | i | i | 26.2 | 27.3 | 29.5
CCOc1ccc(-n2c(SCC(=O)c3ccc4ccccc4c3)nnc2-c2cccc(Cl)c2)cc1 | nt | nt | nt | i | i | i | nt | nt
CCCCCCCCN1C(=O)[C@@H](CC(=O)NCc2ccc(C)o2)C[C@@]2(C(=O)OC)C1=C[C@H](COCc1ccccc1)O[C@@H]2C | nt | nt | nt | i | i | i | nt | nt
O=S(=O)(CC1NCc2cc(F)ccc21)NCc1ccccc1 (stereo not drawn) | nt | nt | nt | i | i | i | nt | nt
O=C(COC(=O)CCCNC(=O)c1ccc(Cl)cc1)NC1CC1 | i | i | i | i | i | 13.9 | i | i
SMILES | CendR NRP1 mod | CRFR2-BP ag | CRFR2-BP antag | Tn6 DDE FP | Tn7 DDE FP | KLK7 zymogen act | proKLK7 act conf | EDANS interfere | others
CCCCn1c(SCC(=O)Nc2ccc(OC)cc2)nc2ccc(N3CCOCC3)cc2c1=O | i | i | i | i | i | 17 | i | i
CCCCCCCCN1C(=O)[C@@H](CC(=O)NCCCN2CCCC2=O)C[C@@]2(C(=O)OC)C1=C[C@H](C(C)(C)C)O[C@@H]2C | nt | nt | nt | i | i | i | nt | nt
CNc1nc(-c2ccc3c(c2)CCN3C(=O)c2ccccc2F)c(C)s1 | i | i | i | i | i | i | nt | nt
C[n+]1c2cc(N)ccc2cc2ccc(N)cc21 | i | 225 | i | i | i | 34! | 56 | 59
CN(C)Cc1ccccc1-c1cccc2nccn12 | i | nt | nt | i | i | 19 | i | i
Cc1cccn2c(=O)c3cc(C(=O)NCCN4CCOCC4)c(=N)n(CCc4ccccc4)c3nc12 | i | i | i | i | i | 35.1 | i | i
c1csc(C2C3=C(Nc4ncnn42)c2ccccc2OC3)c1 (stereo not drawn) | i | i | i | i | i | 17.4 | 34.2 | 31.2
COc1cc2[nH]c(Cl)c([N+](=O)[O-])c2cc1OC | i | i | i | i | i | 57.6 | i | 5.9
Cc1ccc(-n2nc(C)c3c2NC2=C(C(=O)CC(C)(C)C2)C3c2ccccc2OCC(=O)O)cc1 (stereo not drawn) | i | i | i | i | i | 43.7 | 33.0 | 35.5
O=C(O)c1ccc(-c2nc(-c3ccccc3)c(-c3ccccc3)[nH]2)cc1 | i | i | i | i | i | 46.2 | 78.8 | 81.1
CCC(=O)N1CCc2cc(Br)c(S(=O)(=O)NCc3ccccc3OC)cc21 | nt | nt | nt | i | i | i | nt | nt
CCNC(=O)CN(C1CCCCC1)S(=O)(=O)c1ccc(F)cc1 | i | i | i | i | i | i | nt | nt
Cc1ccc(CCNC(=O)c2coc3nc4ccccc4nc23)cc1 | i | i | i | i | i | i | nt | nt
CCOC(=O)Cn1cc(CN2CCS(=O)(=O)N(Cc3ccccc3)C(C(=O)OC)C2)nn1 (stereo not drawn) | nt | nt | nt | i | i | i | nt | nt
Cc1ccc(S(=O)(=O)n2ccc(-c3c(-c4ccc(F)cc4)noc3C)n2)cc1 | nt | nt | nt | i | i | i | nt | nt
COc1cccc(C2C(C#N)=C(C)NC3=C2C(=O)CC(C)(C)C3)c1 (stereo not drawn) | i | i | i | i | i | 25 | 18 | 34
Cc1c2c(n3c(nc4ccccc43)c1C#N)N(CCN(C)C)CC2 | i | i | i | i | i | 113.9 | i | i
